Each structure is given as a SMILES string. Activity calls are given as the source filed them. The rule behind the calls is not given here.

Data set [1] deals with Serine/threonine-protein kinase pim-2 (Homo sapiens) (UniProt Q9P1W9). Nature of the data set: Inhibition of human PIM2 expressed in bacterial expression system assessed as remaining enzyme activity at 10 uM by kinome scan assay.
Data set [2] addresses Homeodomain-interacting protein kinase 2 (Homo sapiens) (UniProt Q9H2X6). Nature of the data set: Inhibition of human HIPK2 expressed in mammalian expression system assessed as remaining enzyme activity at 10 uM by kinome scan assay.
For data set [3], the target named is Death-associated protein kinase 3 (Homo sapiens) (UniProt O43293). Nature of the data set: Inhibition of human DAPK3 expressed in bacterial expression system assessed as remaining enzyme activity at 10 uM by kinome scan assay.
Data set [4] deals with Homeodomain-interacting protein kinase 1 (Homo sapiens) (UniProt Q86Z02). Nature of the data set: Inhibition of human HIPK1 expressed in mammalian expression system assessed as remaining enzyme activity at 10 uM by kinome scan assay.
Data set [5] deals with Casein kinase I isoform gamma-2 (Homo sapiens) (UniProt P78368). Nature of the data set: Inhibition of human CSNK1G2 expressed in bacterial expression system assessed as remaining enzyme activity at 10 uM by kinome scan assay.
Casein kinase I isoform gamma-2 (Homo sapiens), sequence (P78368 whole entry, looked up, canonical isoform): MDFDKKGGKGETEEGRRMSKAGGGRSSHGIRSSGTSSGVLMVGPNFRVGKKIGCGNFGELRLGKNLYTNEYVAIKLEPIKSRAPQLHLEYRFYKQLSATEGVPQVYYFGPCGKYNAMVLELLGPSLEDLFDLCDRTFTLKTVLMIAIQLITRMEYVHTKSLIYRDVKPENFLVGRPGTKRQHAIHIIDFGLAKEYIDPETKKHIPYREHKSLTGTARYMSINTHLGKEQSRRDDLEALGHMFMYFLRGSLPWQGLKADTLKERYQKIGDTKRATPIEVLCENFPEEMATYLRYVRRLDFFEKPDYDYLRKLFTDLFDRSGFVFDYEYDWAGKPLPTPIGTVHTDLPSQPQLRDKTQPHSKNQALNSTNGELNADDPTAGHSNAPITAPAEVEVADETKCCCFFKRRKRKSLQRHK
Data set [6] addresses Cyclin-dependent kinase-like 5 (Homo sapiens) (UniProt O76039). Nature of the data set: Inhibition of human CDKL5 expressed in mammalian expression system assessed as remaining enzyme activity at 10 uM by kinome scan assay.
For data set [7], the target named is Cyclin-dependent kinase 7 (Homo sapiens) (UniProt P50613). Nature of the data set: Inhibition of human CDK7 expressed in mammalian expression system assessed as remaining enzyme activity at 10 uM by kinome scan assay.
Cyclin-dependent kinase 7 (Homo sapiens), sequence (P50613 whole entry): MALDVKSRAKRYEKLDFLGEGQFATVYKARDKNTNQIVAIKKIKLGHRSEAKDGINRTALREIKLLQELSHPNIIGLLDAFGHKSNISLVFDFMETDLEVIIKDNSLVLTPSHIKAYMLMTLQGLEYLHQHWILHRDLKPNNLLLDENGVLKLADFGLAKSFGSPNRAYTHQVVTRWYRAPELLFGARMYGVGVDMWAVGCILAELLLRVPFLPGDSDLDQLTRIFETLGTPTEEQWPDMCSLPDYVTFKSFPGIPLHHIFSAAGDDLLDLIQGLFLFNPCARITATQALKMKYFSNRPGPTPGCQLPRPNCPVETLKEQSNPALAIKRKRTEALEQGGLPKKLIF
Data set [8] deals with Serine/threonine-protein kinase 17B (Homo sapiens) (UniProt O94768). Nature of the data set: Inhibition of human DRAK2 expressed in bacterial expression system assessed as remaining enzyme activity at 10 uM by kinome scan assay.
Serine/threonine-protein kinase 17B (Homo sapiens), sequence (O94768 whole entry): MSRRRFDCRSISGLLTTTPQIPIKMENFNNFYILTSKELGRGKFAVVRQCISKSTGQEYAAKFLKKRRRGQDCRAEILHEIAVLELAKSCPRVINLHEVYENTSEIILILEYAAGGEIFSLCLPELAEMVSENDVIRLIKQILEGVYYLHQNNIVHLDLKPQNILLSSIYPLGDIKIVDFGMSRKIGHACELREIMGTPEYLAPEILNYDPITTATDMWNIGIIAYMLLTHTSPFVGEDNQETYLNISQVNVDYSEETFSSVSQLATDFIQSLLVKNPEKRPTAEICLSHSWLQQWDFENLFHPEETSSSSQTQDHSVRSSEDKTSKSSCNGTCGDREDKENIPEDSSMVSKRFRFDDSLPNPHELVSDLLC
Data set [9] concerns the target Casein kinase II subunit alpha' (Homo sapiens) (UniProt P19784). Nature of the data set: Inhibition of human CSNK2A2 expressed in mammalian expression system assessed as remaining enzyme activity at 10 uM by kinome scan assay.
A short description of data set [10]: Toxicity in human pancreatic islets at >10 uM. The following applies: pancreatic islet.
The test system of data set [11] is Pancreatic islet. Nature of the data set: Induction of beta-cell proliferation in human pancreatic islets at 10 uM incubated for 96 hrs by Ki67 and insulin immunolabelling method. The class given is functional, cell-based. The gist of the method:
(§1)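 Human islets from the NIH/NIDDK IIDP dispersed onto coverslips with Accutase, then treated with compound or vehicle (0.1% DMSO) in RPMI1640 complete medium for 96 h. Cells fixed, stained for insulin and Ki67, imaged; Ki67/insulin double-positive and total insulin-positive cells counted. Islets from 3 to 5 adult donors, at least 1000 beta cells counted per donor; n = 4–5, SEM.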

Data set [12] deals with Death-associated protein kinase 1 (Homo sapiens) (UniProt P53355). Nature of the data set: Inhibition of human DAPK1 expressed in bacterial expression system assessed as remaining enzyme activity at 10 uM by kinome scan assay.
In data set [13] the target is TGF-beta receptor type-2 (Homo sapiens) (UniProt P37173). Nature of the data set: Inhibition of human TGFBR2 expressed in bacterial expression system assessed as remaining enzyme activity at 10 uM by kinome scan assay.
In data set [14] the target is Phosphatidylinositol 5-phosphate 4-kinase type-2 gamma (Homo sapiens) (UniProt Q8TBX8). Nature of the data set: Inhibition of human PIP5K2C expressed in mammalian expression system assessed as remaining enzyme activity at 10 uM by kinome scan assay.
The target of data set [15] is Interleukin-1 receptor-associated kinase 1 (Homo sapiens) (UniProt P51617). Nature of the data set: Inhibition of human IRAK1 expressed in mammalian expression system assessed as remaining enzyme activity at 10 uM by kinome scan assay.
The target in data set [16] is Phosphatidylinositol 4-kinase beta (Homo sapiens) (UniProt Q9UBF8). Nature of the data set: Inhibition of human PIK4CB expressed in mammalian expression system assessed as remaining enzyme activity at 10 uM by kinome scan assay.
In data set [17] the target is Cyclin-dependent kinase 8 (Homo sapiens) (UniProt P49336). Nature of the data set: Inhibition of human CDK8 expressed in bacterial expression system assessed as remaining enzyme activity at 10 uM by kinome scan assay.
Cyclin-dependent kinase 8 (Homo sapiens), sequence (P49336 whole entry): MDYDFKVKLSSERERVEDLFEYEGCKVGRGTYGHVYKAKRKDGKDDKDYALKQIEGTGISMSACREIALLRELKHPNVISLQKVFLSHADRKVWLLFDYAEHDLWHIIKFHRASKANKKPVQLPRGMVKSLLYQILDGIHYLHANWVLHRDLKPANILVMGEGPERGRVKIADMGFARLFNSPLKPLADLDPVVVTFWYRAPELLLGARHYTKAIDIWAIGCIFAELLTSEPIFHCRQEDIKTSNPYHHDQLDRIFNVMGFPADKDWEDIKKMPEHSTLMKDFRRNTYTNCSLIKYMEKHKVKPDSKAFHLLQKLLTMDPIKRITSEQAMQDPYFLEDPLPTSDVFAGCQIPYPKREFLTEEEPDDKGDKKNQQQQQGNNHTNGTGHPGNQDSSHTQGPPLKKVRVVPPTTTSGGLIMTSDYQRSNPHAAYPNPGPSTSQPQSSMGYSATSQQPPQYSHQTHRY
The target of data set [18] is Cyclin-dependent kinase 19 (Homo sapiens) (UniProt Q9BWU1). Nature of the data set: Inhibition of human CDK11 expressed in bacterial expression system assessed as remaining enzyme activity at 10 uM by kinome scan assay.
Data set [19] has as its target Casein kinase I isoform alpha (Homo sapiens) (UniProt P48729). Nature of the data set: Inhibition of human CSNK1A1 expressed in mammalian expression system assessed as remaining enzyme activity at 10 uM by kinome scan assay.
The target in data set [20] is Dual specificity tyrosine-phosphorylation-regulated kinase 1B (Homo sapiens) (UniProt Q9Y463). Nature of the data set: Inhibition of human DYRK1B expressed in bacterial expression system assessed as remaining enzyme activity at 10 uM by kinome scan assay.
Data set [21] deals with Interleukin-1 receptor-associated kinase 3 (Homo sapiens) (UniProt Q9Y616). Nature of the data set: Inhibition of human IRAK3 expressed in bacterial expression system assessed as remaining enzyme activity at 10 uM by kinome scan assay.
Interleukin-1 receptor-associated kinase 3 (Homo sapiens), sequence (Q9Y616 whole entry): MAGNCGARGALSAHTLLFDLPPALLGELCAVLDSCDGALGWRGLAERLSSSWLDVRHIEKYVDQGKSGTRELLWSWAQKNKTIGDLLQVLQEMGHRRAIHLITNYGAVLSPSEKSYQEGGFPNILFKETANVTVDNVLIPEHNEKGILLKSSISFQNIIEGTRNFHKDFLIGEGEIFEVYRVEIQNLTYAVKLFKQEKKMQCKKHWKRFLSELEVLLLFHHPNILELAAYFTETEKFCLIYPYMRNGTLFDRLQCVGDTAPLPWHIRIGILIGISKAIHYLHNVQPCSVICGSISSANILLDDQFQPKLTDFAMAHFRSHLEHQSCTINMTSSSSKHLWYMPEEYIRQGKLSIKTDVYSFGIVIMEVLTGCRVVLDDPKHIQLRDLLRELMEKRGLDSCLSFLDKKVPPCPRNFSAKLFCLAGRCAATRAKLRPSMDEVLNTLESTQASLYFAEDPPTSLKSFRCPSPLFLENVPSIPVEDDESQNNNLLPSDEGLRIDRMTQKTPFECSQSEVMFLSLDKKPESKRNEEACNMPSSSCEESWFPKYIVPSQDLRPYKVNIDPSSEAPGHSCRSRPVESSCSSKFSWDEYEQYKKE
The target in data set [22] is Death-associated protein kinase 2 (Homo sapiens) (UniProt Q9UIK4). Nature of the data set: Inhibition of human DAPK2 expressed in bacterial expression system assessed as remaining enzyme activity at 10 uM by kinome scan assay.
For data set [23], the target named is Casein kinase II subunit alpha (Homo sapiens) (UniProt P68400). Nature of the data set: Inhibition of human CSNK2A1 expressed in mammalian expression system assessed as remaining enzyme activity at 10 uM by kinome scan assay.
Data set [24] addresses Homeodomain-interacting protein kinase 3 (Homo sapiens) (UniProt Q9H422). Nature of the data set: Inhibition of human HIPK3 expressed in mammalian expression system assessed as remaining enzyme activity at 10 uM by kinome scan assay.
The target in data set [25] is Citron Rho-interacting kinase (Homo sapiens) (UniProt O14578). Nature of the data set: Inhibition of human CIT expressed in bacterial expression system assessed as remaining enzyme activity at 10 uM by kinome scan assay.
In data set [26] the target is Ribosomal protein S6 kinase alpha-4 (Homo sapiens) (UniProt O75676). Nature of the data set: Inhibition of human RPS6KA4 (Kin.Dom.2-C-terminal) expressed in mammalian expression system assessed as remaining enzyme activity at 10 uM by kinome scan assay.
Data set [27] deals with Serine/threonine-protein kinase pim-1 (Homo sapiens) (UniProt P11309). Nature of the data set: Inhibition of human PIM1 expressed in bacterial expression system assessed as remaining enzyme activity at 10 uM by kinome scan assay.
Serine/threonine-protein kinase pim-1 (Homo sapiens), sequence (P11309 whole entry, looked up): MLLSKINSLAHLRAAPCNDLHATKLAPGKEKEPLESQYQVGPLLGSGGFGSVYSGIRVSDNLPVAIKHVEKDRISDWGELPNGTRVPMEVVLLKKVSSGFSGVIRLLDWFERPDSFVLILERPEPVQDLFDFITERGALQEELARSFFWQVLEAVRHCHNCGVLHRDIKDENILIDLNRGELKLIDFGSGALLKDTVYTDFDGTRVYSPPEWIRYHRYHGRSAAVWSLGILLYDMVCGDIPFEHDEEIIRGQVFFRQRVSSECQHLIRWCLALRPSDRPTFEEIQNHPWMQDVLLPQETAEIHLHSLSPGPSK
The test system of data set [28] is Pancreatic islet. Nature of the data set: Induction of beta-cell proliferation in human pancreatic islets at 30 uM incubated for 96 hrs by Ki67 and insulin immunolabelling method. It is filed as functional, cell-based. The method in brief:
as §1

Data set [29] can be described thus: Toxicity in human pancreatic islets at 30 uM. The following applies: pancreatic islet. It is filed as cell-based.
In data set [30] the target is Dual specificity tyrosine-phosphorylation-regulated kinase 1A (Rattus norvegicus) (UniProt Q63470). Nature of the data set: Inhibition of DYRK1A in rat R7T1 cells expressing expressing NFAT2-GFP assessed as induction of NFAT2-GFP nuclear translocation at 10 uM incubated for 24 hrs by. It is filed as cell-based. The method in brief:
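Immortalized R7T1 rat beta cells infected with adenovirus expressing NFAT2-GFP for 48 h, then exposed to compound at 10 μM for a further 24 h. Cells imaged and NFAT2-GFP nuclear translocation scored as nuclear frequency, at least 1000 cells counted; n = 3, SEM.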

For data set [31], the system named is Pancreatic islet. Nature of the data set: Induction of beta-cell proliferation in human pancreatic islets incubated for 96 hrs by Ki67 and insulin immunolabelling method. It is filed as functional, cell-based. The method in brief:
as §1

Homeodomain-interacting protein kinase 3 (Homo sapiens), sequence (Q9H422 whole entry, looked up): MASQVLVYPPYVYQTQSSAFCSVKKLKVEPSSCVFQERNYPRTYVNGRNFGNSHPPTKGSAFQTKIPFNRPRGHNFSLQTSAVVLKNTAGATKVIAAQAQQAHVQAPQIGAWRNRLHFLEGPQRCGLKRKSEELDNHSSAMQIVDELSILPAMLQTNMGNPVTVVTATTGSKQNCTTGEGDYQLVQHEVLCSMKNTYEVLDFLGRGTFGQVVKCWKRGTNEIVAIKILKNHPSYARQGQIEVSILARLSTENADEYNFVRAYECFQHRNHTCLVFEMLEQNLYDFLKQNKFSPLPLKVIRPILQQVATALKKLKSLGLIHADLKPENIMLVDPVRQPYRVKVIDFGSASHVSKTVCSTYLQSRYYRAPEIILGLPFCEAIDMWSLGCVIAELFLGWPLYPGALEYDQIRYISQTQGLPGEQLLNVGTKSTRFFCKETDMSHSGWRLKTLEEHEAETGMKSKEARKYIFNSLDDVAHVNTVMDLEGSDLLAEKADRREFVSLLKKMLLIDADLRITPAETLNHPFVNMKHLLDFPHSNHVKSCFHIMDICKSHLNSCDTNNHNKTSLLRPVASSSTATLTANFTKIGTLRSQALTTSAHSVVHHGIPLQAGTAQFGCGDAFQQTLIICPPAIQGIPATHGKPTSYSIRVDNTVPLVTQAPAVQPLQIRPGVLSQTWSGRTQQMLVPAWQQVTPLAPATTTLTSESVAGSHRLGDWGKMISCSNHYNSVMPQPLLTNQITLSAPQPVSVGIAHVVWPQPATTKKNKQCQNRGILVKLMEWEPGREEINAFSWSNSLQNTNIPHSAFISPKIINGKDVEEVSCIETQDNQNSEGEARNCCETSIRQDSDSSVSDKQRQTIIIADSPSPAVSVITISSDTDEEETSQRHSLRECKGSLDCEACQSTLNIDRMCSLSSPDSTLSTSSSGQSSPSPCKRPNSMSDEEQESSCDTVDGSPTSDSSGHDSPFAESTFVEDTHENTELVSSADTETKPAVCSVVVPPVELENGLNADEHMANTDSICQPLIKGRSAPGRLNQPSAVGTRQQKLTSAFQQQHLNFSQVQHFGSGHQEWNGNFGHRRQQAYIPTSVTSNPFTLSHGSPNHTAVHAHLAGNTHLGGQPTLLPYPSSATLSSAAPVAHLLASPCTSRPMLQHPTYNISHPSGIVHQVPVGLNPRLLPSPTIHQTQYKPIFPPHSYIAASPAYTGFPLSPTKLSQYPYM
Casein kinase I isoform alpha (Homo sapiens), sequence (P48729 2-337 limits assumed): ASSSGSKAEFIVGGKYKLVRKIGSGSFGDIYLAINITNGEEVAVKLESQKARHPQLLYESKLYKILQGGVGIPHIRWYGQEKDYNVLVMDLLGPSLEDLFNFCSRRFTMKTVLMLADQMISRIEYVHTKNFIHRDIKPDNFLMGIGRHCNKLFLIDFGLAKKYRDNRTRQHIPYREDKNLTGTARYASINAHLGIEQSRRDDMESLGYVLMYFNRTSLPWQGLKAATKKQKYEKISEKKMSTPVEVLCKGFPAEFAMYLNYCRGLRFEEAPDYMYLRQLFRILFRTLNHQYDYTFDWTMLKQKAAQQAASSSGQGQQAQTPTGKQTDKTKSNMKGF
Cyclin-dependent kinase-like 5 (Homo sapiens), sequence (O76039 whole entry): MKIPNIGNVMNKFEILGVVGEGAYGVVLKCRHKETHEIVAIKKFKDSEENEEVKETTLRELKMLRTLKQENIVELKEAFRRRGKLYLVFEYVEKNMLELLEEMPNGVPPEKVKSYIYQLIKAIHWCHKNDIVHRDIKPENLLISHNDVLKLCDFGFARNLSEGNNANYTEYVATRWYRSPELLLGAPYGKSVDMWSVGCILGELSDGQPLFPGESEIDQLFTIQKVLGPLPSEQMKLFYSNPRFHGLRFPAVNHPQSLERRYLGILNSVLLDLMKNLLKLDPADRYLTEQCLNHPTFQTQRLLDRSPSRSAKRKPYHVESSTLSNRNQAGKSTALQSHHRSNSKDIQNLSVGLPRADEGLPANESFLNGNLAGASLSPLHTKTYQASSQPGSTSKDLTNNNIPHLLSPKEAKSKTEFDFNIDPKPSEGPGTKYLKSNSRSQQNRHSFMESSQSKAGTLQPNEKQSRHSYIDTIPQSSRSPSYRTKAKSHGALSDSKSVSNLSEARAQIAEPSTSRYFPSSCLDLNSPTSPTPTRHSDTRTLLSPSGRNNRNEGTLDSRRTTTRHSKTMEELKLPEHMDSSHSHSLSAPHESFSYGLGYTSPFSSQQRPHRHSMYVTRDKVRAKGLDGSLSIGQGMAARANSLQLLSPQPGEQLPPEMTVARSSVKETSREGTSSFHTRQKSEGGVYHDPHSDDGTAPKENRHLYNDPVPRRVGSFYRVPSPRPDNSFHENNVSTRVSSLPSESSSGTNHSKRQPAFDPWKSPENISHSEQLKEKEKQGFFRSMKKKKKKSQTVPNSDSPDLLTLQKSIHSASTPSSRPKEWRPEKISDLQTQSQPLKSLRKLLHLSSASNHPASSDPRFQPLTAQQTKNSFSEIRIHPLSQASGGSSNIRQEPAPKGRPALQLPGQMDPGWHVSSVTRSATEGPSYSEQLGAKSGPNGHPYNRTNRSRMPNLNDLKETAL

Take `COc1ccc2c(c1)[nH]c1c(C)nccc12` [HARMINE]: the Activity in data set [1] came to 39%; in data set [2] it was 8.6%; in data set [3] it was 69%; in data set [4], 21%; in data set [5], 19%; in data set [6], 100%. In addition, the Activity in [7] was 21%; in data set [8], 73%; in data set [9], 23%; in data set [10], “Toxic”; in data set [12], 78%; in [13], 78%. Moreover, the Activity in data set [14] is 36%; in data set [15] it was 17%; in data set [16], 12%; in data set [17], 55%; in [18], 83%; in data set [19], 15%. Moreover, the Activity came out at 6.1% in data set [20]; 15% in data set [21]; 72% in data set [22]; 11% in data set [23]; 9.4% in data set [24]; 29% in [25]. The Activity in data set [26] was 40%; in data set [27], 45%. Further, in the data set with Pancreatic islet [11], the outcome was Active.
Turning to `COc1ccc2c(c1)[nH]c1c(N3CCCC3c3ccccc3)nccc12` (stereo not given), in the data set on Pancreatic islet [11], the result was inactive.
`COc1ccc2c(c1)[nH]c1c(CO)nccc12`: the outcome in the data set on Pancreatic islet [28] and in the data set with Pancreatic islet [11] was Active. Besides, the Activity entry in data set [29] is “Non-Toxic”; in the data set on Pancreatic islet [31] it was “Dose-dependent effect”. In addition, in data set [30], the inhibition result is “Active”.
As to `COc1ccc2c(c1)[nH]c1c(C)nc(CO)cc12`, the result with Pancreatic islet [28] and in the data set on Pancreatic islet [11] was Active. For the same molecule, the results for the Activity (in data set [17]; in data set [29]; in the data set on Pancreatic islet [31]) were 0%, “Non-Toxic” and “Dose-dependent effect”, respectively. In addition, the inhibition result in [30] was “Active”.
For `COc1ccc2c(c1)[nH]c1c(C(C)=O)nccc12`, the outcome in the data set on Pancreatic islet [28] was Active.
For the molecule `COc1ccc2c(c1)[nH]c1c(N3CCCC3)nccc12`, the outcome in the data set on Pancreatic islet [11] was inactive.
Still for that read-out and setting: the result for `COc1ccc2c(c1)[nH]c1c(N3CCCC3Cc3ccccc3)nccc12` (stereo not given) reads “inactive”.
`COc1ccc2c(c1)[nH]c1c(Cl)nccc12`: the outcome with Pancreatic islet [28] and in the data set on Pancreatic islet [11] was Active.
Regarding `COc1ccc2c(c1)[nH]c1c(N3CCC3)nccc12`, the outcome in the data set on Pancreatic islet [11] was Active.
